The text below walks through data of ChEMBL document CHEMBL1124639, “Synthesis and in vitro pharmacology of arpromidine and related phenyl(pyridylalkyl)guanidines, a potential new class of positive inotropic drugs” (J Med Chem, 1989).

Experiment [1] has as its target Histamine H2 receptor (Cavia porcellus) (UniProt P47747). Description: H2 receptor agonistic activity in isolated right atrium of guinea pig compared to histamine. Particulars: Cardiac atrium. Type of experiment: functional, tissue-based. In short, it runs like this: (§1)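 Spontaneously beating isolated guinea pig right atrium with a positive chronotropic read-out. Cumulative concentration-response curves were run against histamine dihydrochloride as the standard. Incubation after each concentration was usually 25 min, adjusted until equilibrium. H2 selectivity was checked with cimetidine (10 µM and 1 µM) and metoprolol (1 µM). Potency relative to histamine = 1 was calculated from mean pD2 values.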

For experiment [2] the target is unchanged. Description: Intrinsic activity at H2 receptor in electrically stimulated guinea pig papillary muscle. Format: functional, tissue-based. In short, it runs like this: (§2)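 Isolated right-ventricular papillary muscle from guinea pig, electrically paced at 1 Hz with 1 ms pulses, in Krebs-Henseleit solution gassed with O2/CO2 95:5 at 32.5 °C. Compounds were tested as hydrohalide salts. Cumulative concentration-response curves of contractile force were run against histamine as the standard agonist. […] relative potency were taken from pD2, with histamine maximum = 1.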

For experiment [3] the target is unchanged. Description: Agonist activity at H2 receptor relative to histamine on electrically stimulated papillary muscle of guinea pig. Format: functional, tissue-based. A digest of the protocol:
as §2

For experiment [4] the target is unchanged. Description: Potency at H2 receptor compared to histamine from mean pD2 value in right atrium of guinea pig. The note with it: Cardiac atrium. Format: functional, tissue-based. A digest of the protocol:
as §1

The target is the same in experiment [5]. Description: H2 receptor agonist activity relative to histamine on isolated right atrium of guinea pig. Format: functional, tissue-based. Particulars: Cardiac atrium. In short, it runs like this:
as §1

Experiment [6] concerns the target T1, Histamine H1 receptor (Cavia porcellus, UniProt P31389). Description: Antagonist activity at histamine H1 receptor against histamine in isolated ileum of guinea pig. Format: functional, tissue-based. The note with it: read-out: pA2 (converted). In short, it runs like this:
(§3)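 Isolated guinea pig ileum contracted by histamine, with histamine dihydrochloride as the standard agonist in cumulative dose-response curves. pA2 was derived. For compounds that depressed the histamine maximum at 10 µM, -log KB was taken at 3 µM antagonist from log(DR-1) = log[ant.] - log KB.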

The target in experiment [7] is Histamine H2 receptor (Cavia porcellus) (UniProt P47747). Description: Histamine H2 receptor agonistic activity (as a measure of agonism) at the isolated right atrium of guinea pig, activity relative to histamine. Type of experiment: functional, tissue-based. The note with it: Cardiac atrium. In short, it runs like this: as §1
For experiment [8] the target is unchanged. Description: Potency relative to histamine calculated from mean pD2 value in guinea pig right atrium. Format: functional, tissue-based. The note with it: Cardiac atrium. A digest of the protocol: as §1
Experiment [9] has as its target T1, Histamine H1 receptor. Description: Antagonist activity at histamine H1 receptor against histamine in isolated ileum of guinea pig. Type of experiment: functional, tissue-based. The note with it: read-out: pA2 (converted). In short, it runs like this: as §3
Experiment [10] has as its target Histamine H2 receptor (Cavia porcellus) (UniProt P47747). Description: Histamine H2 receptor agonism relative to histamine on isolated guinea pig right atrium. Type of experiment: functional, tissue-based. Particulars: Cardiac atrium. A digest of the protocol: as §1
Experiment [11] has the same target. Description: Compound was tested for histamine H2 receptor agonistic activity of compound relative to histamine on isolated right atrium of guinea pig;NA means inactive as agonist at </=10 uM. Type of experiment: functional, tissue-based. The note with it: Cardiac atrium. In short, it runs like this: as §1
The species entered for experiment [12] is Cavia porcellus. Description: Chronotropic effect assessed from maximal increase in delta LV (dp/dtmax) in isolated perfused guinea pig heart. Format: functional. Particulars: in the assay text read “Inotropic effect” for “Chronotropic effect”. In short, it runs like this:
(§4)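 Langendorff-perfused isolated guinea pig heart. Compounds were given as a bolus injected into the perfusion stream, with impromidine as reference. Net increases in LV dp/dtmax, heart rate and coronary flow were expressed against impromidine = 100% in a control group (n = 6 each). Relative potency was taken from molar ED50 ratios versus impromidine = 100%.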

The species named for experiment [13] is Cavia porcellus. Description: Increase in coronary flow with maximal inotropic response in isolated perfused guinea pig heart. Type of experiment: functional. Further details: unit not given beside the values. A digest of the protocol:
as §4

The species entered for experiment [14] is Cavia porcellus. Description: Relative potency with impromidine (100%) in isolated perfused guinea pig heart. Format: functional. In short, it runs like this: as §4
Experiment [15] is filed under the species Cavia porcellus. Description: (§5) Increase in heart rate with maximal inotropic response in isolated perfused guinea pig heart. Format: functional. Further details: unit not given beside the values. A digest of the protocol:
as §4

Experiment [16] has as its target Histamine H2 receptor (Cavia porcellus) (UniProt P47747). Description: Intrinsic activity (as a measure of agonism) on electrically stimulated papillary muscle of guinea pig. Format: functional, tissue-based. The note with it: Muscle tissue. In short, it runs like this:
as §2

Experiment [17] shares this target. Description: Agonistic activity relative to histamine on electrically stimulated papillary muscle of guinea pig. Type of experiment: functional, tissue-based. The note with it: Muscle tissue. In short, it runs like this:
as §2

The species named for experiment [18] is Cavia porcellus. Described as §5. Type of experiment: functional. A digest of the protocol:
as §4

The source made the active and inactive calls. No cut-off for these calls is given here.

Sequence of Histamine H2 receptor (Cavia porcellus) (P47747 whole entry): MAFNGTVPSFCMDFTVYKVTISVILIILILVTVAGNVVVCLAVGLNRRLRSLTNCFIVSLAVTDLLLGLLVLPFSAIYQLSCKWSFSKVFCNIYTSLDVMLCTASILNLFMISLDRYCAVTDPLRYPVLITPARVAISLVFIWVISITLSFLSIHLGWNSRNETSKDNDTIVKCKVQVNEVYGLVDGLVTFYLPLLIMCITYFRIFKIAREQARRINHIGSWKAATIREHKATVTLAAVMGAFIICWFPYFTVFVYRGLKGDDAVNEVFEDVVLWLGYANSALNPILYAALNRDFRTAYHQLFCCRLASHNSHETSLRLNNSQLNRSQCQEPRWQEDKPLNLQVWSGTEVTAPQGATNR
T1 sequence (P31389 whole entry): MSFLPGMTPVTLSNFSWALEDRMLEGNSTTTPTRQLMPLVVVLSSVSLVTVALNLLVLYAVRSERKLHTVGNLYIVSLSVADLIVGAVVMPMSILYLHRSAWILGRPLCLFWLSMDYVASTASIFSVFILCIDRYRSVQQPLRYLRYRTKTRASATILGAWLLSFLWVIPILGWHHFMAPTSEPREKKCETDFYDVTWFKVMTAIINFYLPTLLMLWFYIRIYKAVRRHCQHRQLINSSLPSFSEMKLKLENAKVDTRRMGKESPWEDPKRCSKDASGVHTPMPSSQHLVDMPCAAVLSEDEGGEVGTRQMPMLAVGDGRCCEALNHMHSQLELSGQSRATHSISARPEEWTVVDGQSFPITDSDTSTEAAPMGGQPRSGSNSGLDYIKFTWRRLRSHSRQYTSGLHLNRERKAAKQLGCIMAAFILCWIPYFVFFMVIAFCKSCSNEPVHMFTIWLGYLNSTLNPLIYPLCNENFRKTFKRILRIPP

With `N=C(NCCCc1c[nH]cn1)NCCC(c1ccccc1)c1ccc(Cl)cc1` (stereo unspecified), the values for the Intrinsic activity in experiment [1] and in experiment [2] were 1 and 0.8, respectively. Besides, the pD2 was 5.83 in experiment [3] and 7.12 in [5]. This compound also showed a Relative potency in experiment [4] of 13.2. The Kb at Histamine H1 receptor [6] was 97.7 nM.
`N=C(NCCCc1c[nH]cn1)NCCC(c1ccncc1)c1ccc(F)cc1` (stereo unspecified): the Intrinsic activity in [1] came to 1; in experiment [2], 0.9. The pD2 in experiment [3] is 7.28; in experiment [5], 7.63. This compound showed a Relative potency in experiment [4] of 42.7. For the same compound, the Kb on Histamine H1 receptor [6] is 37.2 nM.
Compound `N/C(=N\CCC(c1ccc(O)cc1)c1ccccn1)NCCCc1c[nH]cn1` (stereo unspecified) had an Intrinsic activity in [7] of 1. In addition, in [8], the Relative potency was 4.3. Besides, the Kb at Histamine H1 receptor [9] is 661 nM. Moreover, the pD2 in [10] was 6.63.
For `N=C(N)NCCC(c1ccc(F)cc1)c1ccccn1` (stereo unspecified), the Intrinsic activity entry in experiment [11] is “inactive”. Further, at Histamine H1 receptor [6], the Kb was 229 nM.
As for `N=C(NCCCc1c[nH]cn1)NCCC(c1ccc(F)c(F)c1)c1ccccn1` (stereo unspecified), the Intrinsic activity in [1] was found to be 1; in [2] it was 0.8. The “Delta LV” value in the experiment listed under Cavia porcellus [12] is given as 123. Also, the results for the pD2 in experiment [3] and in experiment [5] were 7.9 and 8.12, respectively. In addition, the Relative potency in experiment [4] was determined as 132; in the experiment listed under Cavia porcellus [14], 240. In addition, the Delta coronary flow in the experiment listed under Cavia porcellus [13] was found to be 108. In addition, the Delta heart rate in the experiment listed under Cavia porcellus [15] came out at 85.
Take `N=C(NCCCc1c[nH]cn1)NCCC(c1ccccn1)c1ccccc1Cl` (stereo unspecified): the Intrinsic activity in experiment [1] came to 0.9. Besides, the Relative potency in [4] stood at 22.4. In [5], this compound came in with a pD2 of 7.35. Moreover, the Kb on Histamine H1 receptor [6] is 513 nM.
As for `N=C(NCCCc1c[nH]cn1)NCCC(c1ccccc1)c1ccccn1` (stereo unspecified), the Intrinsic activity in experiment [16] was 0.7; in [7], 1. Also, the results for the pD2 in [17] and in experiment [10] were 7.37 and 7.39, respectively. Also, in the experiment listed under Cavia porcellus [12], the “Delta LV” value worked out at 76. This compound yielded a Delta coronary flow in the experiment listed under Cavia porcellus [13] of 121. Also, the Relative potency in experiment [8] is 24.5; in the experiment filed under Cavia porcellus [14], 63. For the same compound, the Kb on Histamine H1 receptor [6] is 97.7 nM. Also, in the experiment filed under Cavia porcellus [18], the Delta heart rate is 70.
Regarding `N=C(NCCCc1c[nH]cn1)NCCC(c1ccc(Cl)c(Cl)c1)c1ccccn1` (stereo unspecified), the Intrinsic activity was 0.8 in experiment [16] and 1 in [7]. For the same compound, the pD2 amounted to 7.54 in experiment [17] and 8.19 in [10]. Besides, in the experiment filed under Cavia porcellus [12], the “Delta LV” value is recorded as 121. Besides, in the experiment listed under Cavia porcellus [13], the Delta coronary flow is recorded as 128. Further, the values for the Relative potency (in experiment [8]; in the experiment listed under Cavia porcellus [14]) were 155 and 221, respectively. This compound displayed a Delta heart rate in the experiment filed under Cavia porcellus [15] of 62. On Histamine H1 receptor [6], the Kb is 79.4 nM.
